Activity calls are given as the source filed them. No cut-off for these calls is given here.
How the values were obtained:
Zea mays = test: Selectivity for maize histone deacetylase 1A over maize histone deacetylase 1B
PC-3 = test: Antiproliferative activity against human PC3 cells after 48 hrs by MTT assay; format: functional, cell-based; conditions: PC-3, 48 h
In short: (§1)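 Cells seeded at 4000/well; compounds (10 mg/mL DMSO stock, diluted in medium) added 24 h after seeding, in duplicate. Incubation 48 h at 37 °C, 5% CO2. MTT (20 µL of 5 mg/mL in PBS) then added for 4 h at 37 °C, and the signal read at 570 nm.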

Histone deacetylase 1 = Histone deacetylase 1 (Homo sapiens, UniProt Q13547); test: Inhibition of human recombinant HDAC1 using Fluor de Lys as substrate by fluorimetric assay
In short: (§2)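 Purified recombinant HDAC1 or HDAC4 was incubated with acetylated-lysine Fluor de Lys substrate, with or without inhibitor. Developer was then added to give the fluorophore, and fluorescence was read. IC50 values are means of at least three experiments. SI is IC50(HDAC1)/IC50(HDAC4).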

[1] = target: T1, Protein deacetylase HDAC6 (Homo sapiens) (UniProt Q9UBN7); test: Inhibition of HDAC6 in human U937 cells assessed as induction of alpha-tubulin acetylation after 24 hrs by Western blot analysis; format: cell-based; conditions: U-937
T1 sequence (whole entry): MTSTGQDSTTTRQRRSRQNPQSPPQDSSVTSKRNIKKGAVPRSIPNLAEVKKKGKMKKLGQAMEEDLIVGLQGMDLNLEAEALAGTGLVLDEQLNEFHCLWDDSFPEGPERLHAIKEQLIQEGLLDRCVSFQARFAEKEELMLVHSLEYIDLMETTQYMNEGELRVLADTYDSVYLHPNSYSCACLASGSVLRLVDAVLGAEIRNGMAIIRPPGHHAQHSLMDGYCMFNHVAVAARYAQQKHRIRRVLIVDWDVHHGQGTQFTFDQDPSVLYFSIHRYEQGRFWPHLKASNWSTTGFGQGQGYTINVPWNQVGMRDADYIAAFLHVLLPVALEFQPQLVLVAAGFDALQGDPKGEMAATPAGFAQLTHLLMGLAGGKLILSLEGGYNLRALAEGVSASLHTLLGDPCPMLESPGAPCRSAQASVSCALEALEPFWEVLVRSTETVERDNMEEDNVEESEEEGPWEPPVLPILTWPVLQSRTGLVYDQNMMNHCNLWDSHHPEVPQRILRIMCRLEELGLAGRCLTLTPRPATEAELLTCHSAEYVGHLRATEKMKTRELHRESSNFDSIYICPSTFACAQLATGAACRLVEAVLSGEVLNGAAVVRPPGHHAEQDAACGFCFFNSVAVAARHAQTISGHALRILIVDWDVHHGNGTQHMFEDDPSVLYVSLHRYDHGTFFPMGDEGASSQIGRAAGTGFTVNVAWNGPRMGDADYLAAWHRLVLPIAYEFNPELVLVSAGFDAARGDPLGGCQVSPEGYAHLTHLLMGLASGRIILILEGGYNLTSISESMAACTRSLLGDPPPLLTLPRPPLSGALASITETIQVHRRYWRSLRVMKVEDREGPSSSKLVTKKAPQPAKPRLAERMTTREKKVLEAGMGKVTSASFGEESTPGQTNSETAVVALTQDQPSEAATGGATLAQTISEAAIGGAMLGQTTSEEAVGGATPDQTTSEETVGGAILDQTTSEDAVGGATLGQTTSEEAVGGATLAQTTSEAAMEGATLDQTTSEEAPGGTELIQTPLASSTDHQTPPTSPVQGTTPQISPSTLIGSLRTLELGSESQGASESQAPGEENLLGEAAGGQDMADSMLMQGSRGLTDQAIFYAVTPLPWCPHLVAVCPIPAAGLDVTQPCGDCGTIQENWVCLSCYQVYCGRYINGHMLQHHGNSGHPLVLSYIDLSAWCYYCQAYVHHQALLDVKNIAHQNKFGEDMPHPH
In short: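 U937 cells were treated for 24 h. Total protein extract (50 µg) was run on a 10% polyacrylamide gel and blotted for acetylated α-tubulin (1:500), with total ERK as the loading control.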

U-937 [2] = test: Induction of p21waf1/CIP1 expression in human U937 cells after 24 hrs by Western blot analysis; format: functional, cell-based
In short: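 U937 cells were treated for 24 h. Total protein extracts (50 µg) were run on a 15% polyacrylamide gel and blotted for p21 (1:500), with tubulin as the loading control.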

Plasma [3] = test: Stability in rat plasma at 25 ug/ml; format: ADME, cell-free
In short: (§3)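 Compounds were dissolved in blank rat plasma (1 mg/mL stock) and serially diluted with plasma. Samples were incubated at 37 °C and sampled at several times. Proteins were precipitated with two volumes of acetonitrile and spun at 16,000 rpm for 5 min, and the supernatant was analysed by HPLC.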

U-937 [4] = test: Cell cycle arrest in human U937 cells assessed as accumulation at S phase at 5 uM after 24 hrs by flow cytometry; format: functional, cell-based
In short: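 U937 cells were grown in RPMI with 10% FCS, penicillin/streptomycin, amphotericin-B, 10 mM Hepes and 2 mM glutamine, and held at 200,000 cells/mL. Cells were treated 24 h with compounds in DMSO. 2.5×10^5 cells were resuspended in hypotonic buffer (0.1% Triton X-100, 0.1% sodium citrate, 50 µg/mL PI, RNase A) for 30 min in the dark, then analysed by flow cytometry. Values are means of independent duplicates.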

Plasma [5] = test: Stability in rat plasma at 100 ug/ml; format: ADME, cell-free; in short: as §3
HCT-116 = test: Antiproliferative activity against human HCT116 cells after 48 hrs by MTT assay; format: functional, cell-based; conditions: HCT-116, 48 h; in short: as §1
Histone deacetylase 4 = Histone deacetylase 4 (Homo sapiens, UniProt P56524); test: Inhibition of human recombinant HDAC4 using Fluor de Lys as substrate by fluorimetric assay; in short: as §2
HepG2 = test: Antiproliferative activity against human HepG2 cells after 48 hrs by MTT assay; format: functional, cell-based; conditions: HepG2, 48 h; in short: as §1
Homo sapiens = species on record: Homo sapiens; test: Selectivity index, ratio of IC50 for human recombinant HDAC1 to IC50 for human recombinant HDAC4; in short: as §2
A549 = test: Antiproliferative activity against human A549 cells after 48 hrs by MTT assay; format: functional, cell-based; conditions: A549, 48 h; in short: as §1
U-937 [6] = test: Induction of monocytic differentiation in human U937 cells assessed as CD14 expression at 5 uM after 30 hrs by FACS analysis; format: functional, cell-based
In short: (§4)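 U937 cells were grown in RPMI with 10% FCS, 10 mM Hepes and 2 mM glutamine at 200,000 cells/mL. Compounds in DMSO were given for 30 h (5 µM) or 28 h (0.5 µM). Cells were stained for surface antigen for 30 min at 4 °C in the dark, washed, and resuspended in PBS with propidium iodide. PI-positive cells were excluded from the FACS analysis. Values are means of independent quadruplicates.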

U-937 [7] = test: Induction of apoptosis in human U937 cells assessed as caspase 3 activation at 5 uM after 30 hrs by FACS analysis; format: functional, cell-based
In short: (§5)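 U937 cells were grown in supplemented RPMI at 200,000 cells/mL. Compounds in DMSO were given at 5 µM for 24 h or 30 h, or at 0.5 µM for 28 h. Apoptosis was analysed by FACS. Values are means of independent duplicates.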

U-937 [8] = test: Increase in granulocytic differentiation in human U937 cells assessed as CD11c expression at 5 uM after 30 hrs by FACS analysis; format: functional, cell-based; in short: as §4
[9] = Inhibition of HDAC
Histone deacetylase = test: Inhibition of human recombinant HDAC by fluorimetric assay; format: protein assay
U-937 [10] = test: Induction of apoptosis in human U937 cells assessed as caspase 3 activation at 0.5 uM after 28 hrs by FACS analysis; format: functional, cell-based; in short: as §5
U-937 [11] = test: Increase in granulocytic differentiation in human U937 cells assessed as CD11c expression at 0.5 uM after 28 hrs by FACS analysis; format: functional, cell-based; in short: as §4

Sequence of Histone deacetylase 1 (Q13547 whole entry): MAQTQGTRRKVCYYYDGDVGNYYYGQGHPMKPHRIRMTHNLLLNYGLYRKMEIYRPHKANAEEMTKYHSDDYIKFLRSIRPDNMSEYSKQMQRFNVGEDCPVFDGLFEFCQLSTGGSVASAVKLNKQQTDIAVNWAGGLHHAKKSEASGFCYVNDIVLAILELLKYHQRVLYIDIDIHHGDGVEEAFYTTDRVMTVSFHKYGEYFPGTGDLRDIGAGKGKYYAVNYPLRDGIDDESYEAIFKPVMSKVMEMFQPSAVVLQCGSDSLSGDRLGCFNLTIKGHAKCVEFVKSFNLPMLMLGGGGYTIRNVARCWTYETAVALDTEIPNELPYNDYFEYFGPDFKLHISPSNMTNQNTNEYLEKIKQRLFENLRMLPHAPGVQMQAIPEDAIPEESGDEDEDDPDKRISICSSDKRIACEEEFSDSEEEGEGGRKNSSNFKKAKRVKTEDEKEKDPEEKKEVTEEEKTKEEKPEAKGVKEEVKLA
Sequence of Histone deacetylase 4 (P56524 whole entry): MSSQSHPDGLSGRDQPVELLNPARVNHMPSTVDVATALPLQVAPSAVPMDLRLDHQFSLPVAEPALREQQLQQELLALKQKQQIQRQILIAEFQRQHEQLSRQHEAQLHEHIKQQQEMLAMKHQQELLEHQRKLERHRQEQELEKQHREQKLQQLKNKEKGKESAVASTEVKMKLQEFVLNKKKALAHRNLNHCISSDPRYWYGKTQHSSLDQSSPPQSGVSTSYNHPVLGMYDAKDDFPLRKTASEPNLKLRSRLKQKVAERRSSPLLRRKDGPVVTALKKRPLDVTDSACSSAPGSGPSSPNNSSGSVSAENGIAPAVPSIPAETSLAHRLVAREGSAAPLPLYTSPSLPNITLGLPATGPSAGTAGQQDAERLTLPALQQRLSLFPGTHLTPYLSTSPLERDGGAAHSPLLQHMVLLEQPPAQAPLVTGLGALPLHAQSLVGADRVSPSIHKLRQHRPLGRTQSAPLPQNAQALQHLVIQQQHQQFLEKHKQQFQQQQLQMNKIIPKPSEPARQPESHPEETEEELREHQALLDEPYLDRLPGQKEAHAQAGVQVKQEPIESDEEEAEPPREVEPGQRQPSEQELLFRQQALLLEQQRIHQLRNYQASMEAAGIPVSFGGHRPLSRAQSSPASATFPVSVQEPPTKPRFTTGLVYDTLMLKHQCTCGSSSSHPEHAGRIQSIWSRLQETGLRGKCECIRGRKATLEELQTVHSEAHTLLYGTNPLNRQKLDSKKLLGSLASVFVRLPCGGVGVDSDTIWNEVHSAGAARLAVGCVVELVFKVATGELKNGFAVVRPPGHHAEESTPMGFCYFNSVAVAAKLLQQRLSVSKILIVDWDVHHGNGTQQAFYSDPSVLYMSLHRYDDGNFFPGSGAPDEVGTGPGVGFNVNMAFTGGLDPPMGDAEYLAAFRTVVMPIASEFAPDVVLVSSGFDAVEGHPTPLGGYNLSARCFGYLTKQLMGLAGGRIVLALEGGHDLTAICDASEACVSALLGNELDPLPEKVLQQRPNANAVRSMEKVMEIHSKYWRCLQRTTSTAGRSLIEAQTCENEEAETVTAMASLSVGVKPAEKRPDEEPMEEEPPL

| SMILES | Selectivity ratio (Zea mays) | IC50 (PC-3) [µM] | IC50 (Histone deacetylase 1) [µM] | Activity [1] | Stability (Plasma [3]) | Stability (Plasma [5]) | IC50 (HCT-116) [nM] | IC50 (Histone deacetylase 4) [µM] | IC50 (HepG2) [µM] | Ratio IC50 (Homo sapiens) | IC50 (A549) [µM] | IC50 [9] [nM] | IC50 (Histone deacetylase) [µM] | Activity (U-937 [2]) | Activity (U-937 [4]) | Activity (U-937 [6]) | Activity (U-937 [7]) | Activity (U-937 [8]) | Activity (U-937 [10]) | Activity (U-937 [11]) |
| --- | --- | --- | --- | --- | --- | --- | --- | --- | --- | --- | --- | --- | --- | --- | --- | --- | --- | --- | --- | --- |
| O=C(NO)c1ccc(/C=C/c2ccccc2)o1 | – | 40.4 | 49.1 | – | Stable | Stable | 2490 | 47.2 | 12.8 | 1.04 | 32.5 | – | – | – | – | inactive | Active | Active | – | – |
| COc1cc(/C=C/c2ccc(C(=O)NO)o2)ccc1OCc1ccccc1 | – | 1.2 | 13.4 | – | – | – | – | 10.2 | 30.9 | 1.3 | 50.3 | – | 1.89 | – | – | – | – | – | Active | Active |

Continued, in another order:

| Selectivity ratio (Zea mays) | IC50 (PC-3) [µM] | IC50 (Histone deacetylase 1) [µM] | Activity [1] | Stability (Plasma [3]) | Stability (Plasma [5]) | IC50 (HCT-116) [nM] | IC50 (Histone deacetylase 4) [µM] | IC50 (HepG2) [µM] | Ratio IC50 (Homo sapiens) | IC50 (A549) [µM] | IC50 [9] [nM] | IC50 (Histone deacetylase) [µM] | SMILES | Activity (U-937 [2]) | Activity (U-937 [4]) | Activity (U-937 [6]) | Activity (U-937 [7]) | Activity (U-937 [8]) | Activity (U-937 [10]) | Activity (U-937 [11]) |
| --- | --- | --- | --- | --- | --- | --- | --- | --- | --- | --- | --- | --- | --- | --- | --- | --- | --- | --- | --- | --- |
| 176 | – | – | – | – | – | – | – | – | – | – | – | – | Cn1cc(/C=C/C(=O)c2cccc(F)c2)cc1/C=C/C(=O)NO | – | – | – | – | – | – | – |
| – | 13.3 | 11.5 | Active | Stable | Stable | 2890 | 22.8 | 12.1 | 0.5 | 20.2 | – | – | O=C(/C=C/c1ccc(/C=C/C(=O)c2ccccc2)o1)NO | Active | Active | – | – | – | – | – |
| – | – | – | – | – | – | – | – | – | – | – | 1800 | – | O=C(/C=C/C=C/C=C/c1ccccc1)NO | – | – | – | – | – | – | – |

Source: ChEMBL document CHEMBL1139422, “Design, synthesis and biological evaluation of novel compounds with conjugated structure as anti-tumor agents” (Bioorg Med Chem, 2008)
